One compound from ChEMBL document CHEMBL1138325, “Design, synthesis, in vitro, and in vivo characterization of phenylpiperazines and pyridinylpiperazines as potent and selective antagonists of the melanocortin-4 receptor” (J Med Chem, 2007) can be followed below.

For orientation: logD means the decadic logarithm of the distribution of all forms, ionised or not, between an organic phase and buffer at a given pH. One may read the clearance as a measure of how efficiently the substance is removed, as volume per time. In general, Tmax refers to the time at which the peak concentration occurs. As usually defined, the bioavailability is dose-corrected exposure relative to a reference, in per cent. What is called Cmax is the peak of the concentration-time curve. Broadly, the IC50 is the point on the concentration scale where inhibition reaches its midpoint. For orientation: Ki means the dissociation constant of the complex between target and ligand, obtained from inhibition or displacement.

SMILES strings stand for the structures. The source made the active and inactive calls. The calls are words filed in the database; no cut-off is given here.

Data set [1] is described as follows: Distribution coefficient, log D by shake flask method. In kind it is physicochemical. Particulars: octanol/water. The method, boiled down:
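LogD measured by the shake-flask method; described elsewhere in the paper as lipophilicity at pH 7.4.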

Data set [2] is described as follows: Clearance in CD1 mouse at 5 mg/kg, iv. The format is ADME, organism-based. Also on record: dose 5 mg/kg, route intravenous. The following applies: in vivo. A digest of the protocol:
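CD-1 mice, three animals, dosed i.v. at 5 mg/kg and by oral gavage at 10 mg/kg. Plasma CL, Vd, t1/2, Cmax, Tmax, oral AUC and F% were derived. Brain concentrations and brain/plasma ratios at 1 and 4 h were taken from the i.v. dosing.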

The nature of data set [3]: Tmax in Sprague-Dawley rat at 5 mg/kg, iv and 10 mg/kg, po. Particulars: in vivo. The format is ADME, organism-based. The method, boiled down:
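Sprague–Dawley rats, three animals per route; i.v. dose 5 mg/kg and oral 10 mg/kg. Brain concentrations and brain/plasma ratios taken from the oral dosing at 1 and 4 h post-dose.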

Data set [4] is described as follows: Clearance in dog at 5 mg/kg, iv. In kind it is ADME, organism-based, Canis lupus familiaris. More on the design: dose 5 mg/kg, route intravenous. Particulars: in vivo.
Data set [5] is described as follows: Bioavailability in dog at 10 mg/kg, po. The following applies: in vivo. In kind it is ADME, organism-based, Canis lupus familiaris.
Data set [6] deals with Mus musculus. Description: Increase in food intake in Lewis lung carcinoma bearing C57BL/6J mouse at 9 mg/kg, ip bid after 4 days. In kind it is functional, organism-based. Also on record: dose 9 mg/kg. The method, boiled down:
(§1)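 Male C57BL/6J mice inoculated with Lewis lung carcinoma cells. From day 11 after inoculation, mice were dosed i.p. twice daily at 3 or 9 mg/kg for 4 days and compared with vehicle-treated tumor-bearing controls. Food intake and body weight were recorded; lean body mass was measured by DEXA.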

Data set [7] in a line: Cmax in monkey at 10 mg/kg, po. Particulars: rhesus monkey, in vivo. More on the design: dose 10 mg/kg, route oral. In kind it is ADME, organism-based, Macaca mulatta.
Data set [8] has as its system Mus musculus. Description: Increase in lean body mass in Lewis lung carcinoma bearing C57BL/6J mouse at 9 mg/kg, ip bid after 4 days. In kind it is functional. Particulars: route intraperitoneal. A digest of the protocol:
as §1

Data set [9] in a line: Ratio of drug level in brain to plasma in CD1 mouse at 10 mg/kg, ip. Particulars: read-out: BPR. More on the design: dose 10 mg/kg, route intraperitoneal. In kind it is ADME, organism-based.
Data set [10] has as its target T1, Cytochrome P450 1A2 (Homo sapiens, UniProt P05177).
T1 sequence (P05177 whole entry): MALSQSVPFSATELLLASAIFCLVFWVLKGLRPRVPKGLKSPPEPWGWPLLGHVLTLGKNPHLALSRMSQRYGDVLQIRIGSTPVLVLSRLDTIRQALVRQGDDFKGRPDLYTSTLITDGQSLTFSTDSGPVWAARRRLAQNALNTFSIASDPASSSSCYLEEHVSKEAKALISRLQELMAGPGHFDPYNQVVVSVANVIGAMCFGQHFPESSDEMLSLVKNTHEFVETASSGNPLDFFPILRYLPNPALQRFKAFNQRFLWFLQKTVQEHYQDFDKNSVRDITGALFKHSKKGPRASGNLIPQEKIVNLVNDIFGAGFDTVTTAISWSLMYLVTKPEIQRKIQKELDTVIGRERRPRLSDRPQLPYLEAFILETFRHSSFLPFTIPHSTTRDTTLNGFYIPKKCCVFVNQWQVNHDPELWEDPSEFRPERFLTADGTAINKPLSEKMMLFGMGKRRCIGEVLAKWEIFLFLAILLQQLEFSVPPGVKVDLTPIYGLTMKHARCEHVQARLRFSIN
Kind of data set: Inhibition of CYP1A2. The format is ADME.

Data set [11] has as its target Cytochrome P450 2D6 (Homo sapiens, UniProt P10635). Description: Inhibition of CYP2D6. In kind it is ADME.
Data set [12] concerns the target Growth hormone secretagogue receptor type 1 (Homo sapiens, UniProt Q92847). Description: Binding affinity to GHSR.

Cytochrome P450 2D6, sequence (P10635 whole entry): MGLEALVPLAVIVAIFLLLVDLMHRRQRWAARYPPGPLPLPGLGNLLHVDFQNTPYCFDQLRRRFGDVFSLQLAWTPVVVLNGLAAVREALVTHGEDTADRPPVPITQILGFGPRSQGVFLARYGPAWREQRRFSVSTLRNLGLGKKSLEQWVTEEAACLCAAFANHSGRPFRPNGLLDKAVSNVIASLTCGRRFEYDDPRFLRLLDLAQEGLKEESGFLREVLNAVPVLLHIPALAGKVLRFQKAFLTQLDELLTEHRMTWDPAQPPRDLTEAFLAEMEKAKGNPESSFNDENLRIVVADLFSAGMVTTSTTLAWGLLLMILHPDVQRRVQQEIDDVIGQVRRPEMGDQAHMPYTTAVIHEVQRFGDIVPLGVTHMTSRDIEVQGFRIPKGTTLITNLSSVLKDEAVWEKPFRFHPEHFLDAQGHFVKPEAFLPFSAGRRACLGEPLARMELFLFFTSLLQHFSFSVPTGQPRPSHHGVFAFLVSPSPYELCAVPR
Growth hormone secretagogue receptor type 1, sequence (Q92847 whole entry): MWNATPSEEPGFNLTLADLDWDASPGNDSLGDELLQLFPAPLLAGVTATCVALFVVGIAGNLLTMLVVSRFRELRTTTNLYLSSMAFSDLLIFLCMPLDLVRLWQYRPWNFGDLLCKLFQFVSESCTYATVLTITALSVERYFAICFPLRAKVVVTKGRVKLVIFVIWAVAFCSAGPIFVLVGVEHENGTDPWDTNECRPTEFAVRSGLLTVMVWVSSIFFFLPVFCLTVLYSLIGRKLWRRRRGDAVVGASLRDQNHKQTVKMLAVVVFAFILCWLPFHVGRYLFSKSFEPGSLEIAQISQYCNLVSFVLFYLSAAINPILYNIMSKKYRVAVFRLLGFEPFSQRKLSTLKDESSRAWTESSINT

As to `CC(C)C[C@H](NC(=O)CCN(C)C)c1cc(Cl)ccc1N1CCN(C(=O)[C@H](C)Cc2ccc(Cl)cc2)CC1`, the logD in [1] was 3.9. Further, the clearance in [2] was 36 mL/min/kg; in data set [4], 29.4 mL/min/kg. Besides, the Tmax in [3] is 6 h. In data set [5], the bioavailability worked out at 29.4%. The result in data set [6] was Active. The Cmax in [7] stood at 108 ng/mL. In addition, in [8], the Activity was 15%. Moreover, the Kp in data set [9] came out at 2. In addition, the IC50 in data set [10] and in [11] was more than 10 µM each time. For the same compound, the inhibition constant Ki in [12] came to 0.46 µM.
